{"source": "ChEMBL document CHEMBL1955770", "about": "“Inhibition of S/G2 phase CDK4 reduces mitotic fidelity” (J Biol Chem, 2006)", "key": {"[1]": {"biological_target": "Serine/threonine-protein kinase Nek9 (Homo sapiens) (UniProt Q8TD19)", "sequence (Q8TD19 whole entry)": "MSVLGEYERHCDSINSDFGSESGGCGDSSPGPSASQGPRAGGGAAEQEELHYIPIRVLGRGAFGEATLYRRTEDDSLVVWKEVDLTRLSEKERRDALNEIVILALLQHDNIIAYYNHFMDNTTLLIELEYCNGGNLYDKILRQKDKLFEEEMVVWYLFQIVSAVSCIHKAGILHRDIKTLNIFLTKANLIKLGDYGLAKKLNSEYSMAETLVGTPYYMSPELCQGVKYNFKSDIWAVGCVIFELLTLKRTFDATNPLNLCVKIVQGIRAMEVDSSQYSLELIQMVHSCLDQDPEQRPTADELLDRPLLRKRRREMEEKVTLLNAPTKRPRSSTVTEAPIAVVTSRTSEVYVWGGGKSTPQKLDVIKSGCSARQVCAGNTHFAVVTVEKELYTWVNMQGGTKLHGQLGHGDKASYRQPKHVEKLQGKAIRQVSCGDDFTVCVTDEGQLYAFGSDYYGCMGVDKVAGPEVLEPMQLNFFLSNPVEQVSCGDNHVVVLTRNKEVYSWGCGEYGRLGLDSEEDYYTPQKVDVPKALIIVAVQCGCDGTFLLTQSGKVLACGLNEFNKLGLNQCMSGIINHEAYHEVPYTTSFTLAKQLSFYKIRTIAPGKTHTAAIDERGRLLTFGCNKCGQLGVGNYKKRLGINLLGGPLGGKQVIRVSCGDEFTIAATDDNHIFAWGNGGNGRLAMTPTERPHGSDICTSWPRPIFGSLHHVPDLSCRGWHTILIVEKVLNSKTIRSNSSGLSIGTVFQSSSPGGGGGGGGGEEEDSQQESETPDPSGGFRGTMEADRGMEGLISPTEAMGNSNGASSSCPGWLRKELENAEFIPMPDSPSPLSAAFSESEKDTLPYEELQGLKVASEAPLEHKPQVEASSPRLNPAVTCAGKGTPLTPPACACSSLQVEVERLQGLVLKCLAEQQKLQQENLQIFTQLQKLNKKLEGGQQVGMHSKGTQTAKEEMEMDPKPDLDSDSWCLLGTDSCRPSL", "test": "Inhibition of NEK9 at 1 uM"}, "[2]": {"biological_target": "Mitogen-activated protein kinase 10 (Homo sapiens) (UniProt P53779)", "sequence (P53779 whole entry)": "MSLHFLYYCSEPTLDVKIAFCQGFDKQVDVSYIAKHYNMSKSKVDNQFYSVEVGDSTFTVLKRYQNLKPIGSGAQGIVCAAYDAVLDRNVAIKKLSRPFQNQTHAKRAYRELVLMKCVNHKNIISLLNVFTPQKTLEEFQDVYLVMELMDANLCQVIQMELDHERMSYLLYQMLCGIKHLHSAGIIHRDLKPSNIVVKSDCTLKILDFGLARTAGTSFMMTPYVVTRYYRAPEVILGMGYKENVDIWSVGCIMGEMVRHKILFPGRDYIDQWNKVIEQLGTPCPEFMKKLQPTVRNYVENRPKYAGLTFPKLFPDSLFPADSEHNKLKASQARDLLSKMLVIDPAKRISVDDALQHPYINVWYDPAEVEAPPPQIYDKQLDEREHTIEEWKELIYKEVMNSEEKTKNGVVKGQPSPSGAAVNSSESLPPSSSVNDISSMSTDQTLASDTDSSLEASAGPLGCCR", "test": "Inhibition of JNK3 at 1 uM"}, "[3]": {"biological_target": "MAP kinase-interacting serine/threonine-protein kinase 2 (Homo sapiens) (UniProt Q9HBH9)", "test": "Inhibition of MKNK2 at 1 uM"}, "[4]": {"biological_target": "Serine/threonine-protein kinase PAK 6 (Homo sapiens) (UniProt Q9NQU5)", "test": "Inhibition of PAK6 at 1 uM"}, "[5]": {"biological_target": "Tyrosine-protein kinase Lyn (Homo sapiens) (UniProt P07948)", "test": "Inhibition of LYN at 1 uM"}, "[6]": {"biological_target": "Serine/threonine-protein kinase 10 (Homo sapiens) (UniProt O94804)", "test": "Inhibition of STK10 at 1 uM"}, "[7]": {"biological_target": "Calcium/calmodulin-dependent protein kinase type 1 (Homo sapiens) (UniProt Q14012)", "test": "Inhibition of CAMK1 at 1 uM", "outline": "(§1)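 Competition binding screen across a kinase panel with compound at 1 μM. Read-out is % competition. Kinases not hit at this concentration were scored '<50'. No Kd was determined for hits.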"}, "[8]": {"biological_target": "Tyrosine-protein kinase FRK (Homo sapiens) (UniProt P42685)", "sequence (P42685 whole entry)": "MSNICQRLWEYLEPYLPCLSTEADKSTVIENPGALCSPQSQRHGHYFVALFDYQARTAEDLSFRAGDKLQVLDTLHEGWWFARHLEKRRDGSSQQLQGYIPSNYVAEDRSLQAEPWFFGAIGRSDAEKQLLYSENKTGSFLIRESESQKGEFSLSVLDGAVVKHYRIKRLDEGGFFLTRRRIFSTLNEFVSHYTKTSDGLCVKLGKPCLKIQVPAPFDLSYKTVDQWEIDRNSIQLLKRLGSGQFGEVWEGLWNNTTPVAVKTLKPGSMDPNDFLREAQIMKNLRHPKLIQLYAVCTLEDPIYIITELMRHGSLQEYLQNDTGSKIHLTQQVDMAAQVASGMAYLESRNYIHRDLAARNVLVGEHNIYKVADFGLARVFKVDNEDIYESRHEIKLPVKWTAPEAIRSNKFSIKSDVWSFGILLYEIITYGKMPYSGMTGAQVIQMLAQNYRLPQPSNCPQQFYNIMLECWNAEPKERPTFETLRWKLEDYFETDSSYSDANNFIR", "test": "Inhibition of FRK at 1 uM"}, "[9]": {"biological_target": "Tyrosine-protein kinase Fer (Homo sapiens) (UniProt P16591)", "test": "Inhibition of FER at 1 uM"}, "[10]": {"biological_target": "Tyrosine-protein kinase ABL2 (Homo sapiens) (UniProt P42684)", "test": "Inhibition of ABL2 at 1 uM", "outline": "as §1"}, "[11]": {"biological_target": "Death-associated protein kinase 3 (Homo sapiens) (UniProt O43293)", "test": "Inhibition of DAPK3 at 1 uM"}, "[12]": {"biological_target": "Calcium/calmodulin-dependent protein kinase type II subunit gamma (Homo sapiens) (UniProt Q13555)", "test": "Inhibition of CAMK2G at 1 uM", "outline": "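Competition binding screen against a kinase panel, compound tested at a single concentration of 1 μM. Read-out is % competition, where higher scores mark stronger hits. Kinases not hit in the primary screen are reported as '<50'. No Kd values were determined.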"}, "[13]": {"biological_target": "Ephrin type-A receptor 3 (Homo sapiens) (UniProt P29320)", "test": "Inhibition of EPHA3 at 1 uM"}, "[14]": {"biological_target": "Tyrosine-protein kinase Fgr (Homo sapiens) (UniProt P09769)", "test": "Inhibition of FGR at 1 uM"}, "[15]": {"biological_target": "Phosphorylase b kinase gamma catalytic chain, liver/testis isoform (Homo sapiens) (UniProt P15735)", "sequence (P15735 whole entry, canonical isoform)": "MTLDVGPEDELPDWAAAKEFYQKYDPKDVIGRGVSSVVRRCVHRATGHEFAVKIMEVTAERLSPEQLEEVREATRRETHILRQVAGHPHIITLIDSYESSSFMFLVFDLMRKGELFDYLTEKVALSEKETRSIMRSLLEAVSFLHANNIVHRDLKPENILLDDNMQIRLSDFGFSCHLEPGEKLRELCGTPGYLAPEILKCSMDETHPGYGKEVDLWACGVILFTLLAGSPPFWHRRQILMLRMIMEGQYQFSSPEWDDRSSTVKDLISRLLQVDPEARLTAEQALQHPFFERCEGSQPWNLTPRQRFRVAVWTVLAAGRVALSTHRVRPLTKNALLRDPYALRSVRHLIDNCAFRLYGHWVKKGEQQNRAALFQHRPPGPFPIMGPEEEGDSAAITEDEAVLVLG", "test": "Inhibition of PHKG2 at 1 uM"}, "[16]": {"biological_target": "Ephrin type-B receptor 4 (Homo sapiens) (UniProt P54760)", "test": "Inhibition of EPHB4 at 1 uM"}, "[17]": {"biological_target": "Ephrin type-A receptor 4 (Homo sapiens) (UniProt P54764)", "test": "Inhibition of EPHA4 at 1 uM"}, "[18]": {"biological_target": "Mitogen-activated protein kinase 12 (Homo sapiens) (UniProt P53778)", "test": "Inhibition of p38-gamma at 1 uM"}, "[19]": {"biological_target": "Tyrosine-protein kinase CSK (Homo sapiens) (UniProt P41240)", "test": "Inhibition of CSK at 1 uM"}, "[20]": {"biological_target": "Casein kinase I isoform gamma-1 (Homo sapiens) (UniProt Q9HCP0)", "test": "Inhibition of CSNK1G1 at 1 uM"}, "[21]": {"biological_target": "Casein kinase I isoform epsilon (Homo sapiens) (UniProt P49674)", "test": "Inhibition of CSNK1E at 1 uM"}, "[22]": {"biological_target": "Aurora kinase A (Homo sapiens) (UniProt O14965)", "test": "Inhibition of AURKA at 1 uM", "outline": "as §1"}, "[23]": {"biological_target": "Fibroblast growth factor receptor 2 (Homo sapiens) (UniProt P21802)", "test": "Inhibition of FGFR2 at 1 uM"}, "[24]": {"biological_target": "Serine/threonine-protein kinase 36 (Homo sapiens) (UniProt Q9NRP7)", "test": "Inhibition of STK36 at 1 uM"}, "[25]": {"biological_target": "Tyrosine-protein kinase JAK2 (Homo sapiens) (UniProt O60674)", "test": "Inhibition of JAK2(Kin.Dom.2) at 1 uM"}, "[26]": {"biological_target": "Myosin light chain kinase 2, skeletal/cardiac muscle (Homo sapiens) (UniProt Q9H1R3)", "test": "Inhibition of MYLK2 at 1 uM"}, "[27]": {"biological_target": "cAMP-dependent protein kinase catalytic subunit alpha (Homo sapiens) (UniProt P17612)", "test": "Inhibition of PKA catalytic subunit alpha at 1 uM"}, "[28]": {"biological_target": "Ephrin type-A receptor 8 (Homo sapiens) (UniProt P29322)", "test": "Inhibition of EPHA8 at 1 uM"}, "[29]": {"biological_target": "Proto-oncogene tyrosine-protein kinase ROS (Homo sapiens) (UniProt P08922)", "sequence (P08922 whole entry)": "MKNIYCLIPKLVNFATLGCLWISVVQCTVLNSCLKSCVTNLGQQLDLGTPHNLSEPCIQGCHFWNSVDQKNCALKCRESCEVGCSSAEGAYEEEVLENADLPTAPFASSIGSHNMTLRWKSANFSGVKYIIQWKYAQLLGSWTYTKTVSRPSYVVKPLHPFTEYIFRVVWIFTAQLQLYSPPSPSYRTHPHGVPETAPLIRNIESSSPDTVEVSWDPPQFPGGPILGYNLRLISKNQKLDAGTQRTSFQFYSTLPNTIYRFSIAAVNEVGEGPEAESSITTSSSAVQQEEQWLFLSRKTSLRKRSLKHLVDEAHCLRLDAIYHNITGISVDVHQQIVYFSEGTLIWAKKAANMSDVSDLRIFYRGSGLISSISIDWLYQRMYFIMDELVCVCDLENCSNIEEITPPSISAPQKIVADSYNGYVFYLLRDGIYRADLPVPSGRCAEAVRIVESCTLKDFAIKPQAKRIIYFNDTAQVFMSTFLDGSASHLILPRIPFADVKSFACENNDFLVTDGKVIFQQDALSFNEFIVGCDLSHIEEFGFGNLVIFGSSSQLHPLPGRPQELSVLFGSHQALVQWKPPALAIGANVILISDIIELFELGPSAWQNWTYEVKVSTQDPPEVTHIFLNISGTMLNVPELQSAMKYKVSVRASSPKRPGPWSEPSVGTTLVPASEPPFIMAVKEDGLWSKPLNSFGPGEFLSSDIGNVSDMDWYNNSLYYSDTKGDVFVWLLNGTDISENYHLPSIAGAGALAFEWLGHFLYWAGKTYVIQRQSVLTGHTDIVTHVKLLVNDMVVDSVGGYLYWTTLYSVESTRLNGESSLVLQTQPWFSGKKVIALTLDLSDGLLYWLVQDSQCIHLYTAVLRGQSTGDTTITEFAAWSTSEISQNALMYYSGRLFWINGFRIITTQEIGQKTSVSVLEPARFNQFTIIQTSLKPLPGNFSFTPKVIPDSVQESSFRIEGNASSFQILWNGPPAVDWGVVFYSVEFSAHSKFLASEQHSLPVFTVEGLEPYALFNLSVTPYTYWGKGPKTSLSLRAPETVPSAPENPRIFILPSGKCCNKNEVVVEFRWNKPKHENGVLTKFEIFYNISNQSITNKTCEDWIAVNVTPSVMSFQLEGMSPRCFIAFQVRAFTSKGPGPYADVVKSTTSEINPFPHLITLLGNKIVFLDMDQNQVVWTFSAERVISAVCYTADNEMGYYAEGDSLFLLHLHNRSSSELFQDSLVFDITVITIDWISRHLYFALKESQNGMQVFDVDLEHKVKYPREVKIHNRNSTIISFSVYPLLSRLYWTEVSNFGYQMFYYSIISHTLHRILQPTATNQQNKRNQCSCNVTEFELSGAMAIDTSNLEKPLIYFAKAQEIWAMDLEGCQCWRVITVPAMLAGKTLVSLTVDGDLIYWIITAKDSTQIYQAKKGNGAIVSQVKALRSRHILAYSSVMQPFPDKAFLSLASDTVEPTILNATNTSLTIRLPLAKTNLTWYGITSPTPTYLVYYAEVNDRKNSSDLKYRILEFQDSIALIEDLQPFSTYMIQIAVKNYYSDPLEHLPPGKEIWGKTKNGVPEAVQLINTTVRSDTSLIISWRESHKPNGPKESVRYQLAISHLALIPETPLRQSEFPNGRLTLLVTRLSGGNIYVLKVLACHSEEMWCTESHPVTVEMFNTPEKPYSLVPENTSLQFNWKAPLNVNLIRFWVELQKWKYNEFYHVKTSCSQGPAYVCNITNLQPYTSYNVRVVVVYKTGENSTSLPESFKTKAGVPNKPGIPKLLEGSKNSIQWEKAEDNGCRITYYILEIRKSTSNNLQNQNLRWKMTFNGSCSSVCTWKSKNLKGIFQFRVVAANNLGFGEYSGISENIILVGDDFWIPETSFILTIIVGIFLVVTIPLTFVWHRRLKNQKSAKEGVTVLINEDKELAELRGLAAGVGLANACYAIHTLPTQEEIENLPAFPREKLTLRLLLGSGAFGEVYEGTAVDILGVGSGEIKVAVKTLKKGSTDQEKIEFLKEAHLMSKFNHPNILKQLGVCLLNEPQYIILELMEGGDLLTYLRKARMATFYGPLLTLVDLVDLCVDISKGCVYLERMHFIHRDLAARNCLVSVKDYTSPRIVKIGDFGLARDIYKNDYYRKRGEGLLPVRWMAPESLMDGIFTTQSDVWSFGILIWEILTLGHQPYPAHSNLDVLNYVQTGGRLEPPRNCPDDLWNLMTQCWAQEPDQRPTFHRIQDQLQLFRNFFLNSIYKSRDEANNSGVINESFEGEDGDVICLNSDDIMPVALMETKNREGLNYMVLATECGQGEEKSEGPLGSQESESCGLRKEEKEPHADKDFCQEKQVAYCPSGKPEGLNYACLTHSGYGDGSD", "test": "Inhibition of ROS1 at 1 uM"}, "[30]": {"biological_target": "Serine/threonine-protein kinase PAK 5 (Homo sapiens) (UniProt Q9P286)", "test": "Inhibition of PAK7/PAK5 at 1 uM"}, "[31]": {"biological_target": "Epidermal growth factor receptor (Homo sapiens) (UniProt P00533)", "test": "Inhibition of EGFR at 1 uM"}, "[32]": {"biological_target": "Serine/threonine-protein kinase 16 (Homo sapiens) (UniProt O75716)", "test": "Inhibition of STK16 at 1 uM"}, "[33]": {"biological_target": "5'-AMP-activated protein kinase catalytic subunit alpha-1 (Homo sapiens) (UniProt Q13131)", "test": "Inhibition of AMPK-alpha1 at 1 uM", "outline": "as §1"}, "[34]": {"biological_target": "Casein kinase I isoform gamma-2 (Homo sapiens) (UniProt P78368)", "test": "Inhibition of CSNK1G2 at 1 uM"}, "[35]": {"tested_on": "HCT-116", "test": "Cell cycle arrest in Rb-competent human HCT116 cells assessed as reduction in S phase after 24 hrs using BrdUrd staining by FACS analysis", "format": "functional, cell-based", "conditions": "HCT-116, 24 h", "outline": "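Asynchronous HCT-116 cells treated 24 h with increasing inhibitor doses, then given a 30-min BrdUrd pulse before harvest. Percentage of BrdUrd-positive cells measured by FACS; IC50 taken as the dose reducing S phase to 50% of control.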"}, "[36]": {"biological_target": "Cyclin-dependent kinase 5 (Homo sapiens) (UniProt Q00535)", "test": "Inhibition of CDK5 at 1 uM"}, "[37]": {"biological_target": "Mitogen-activated protein kinase kinase kinase 4 (Homo sapiens) (UniProt Q9Y6R4)", "test": "Inhibition of MAP3K4 at 1 uM"}, "[38]": {"biological_target": "Serine/threonine-protein kinase ULK3 (Mus musculus) (UniProt Q3U3Q1)", "test": "Inhibition of mouse ULK3 at 1 uM"}, "[39]": {"biological_target": "Cyclin-G-associated kinase (Homo sapiens) (UniProt O14976)", "test": "Inhibition of GAK at 1 uM"}, "[40]": {"biological_target": "Platelet-derived growth factor receptor alpha (Homo sapiens) (UniProt P16234)", "test": "Inhibition of PDGFRA at 1 uM"}, "[41]": {"biological_target": "Phosphorylase b kinase gamma catalytic chain, skeletal muscle/heart isoform (Homo sapiens) (UniProt Q16816)", "sequence (Q16816 whole entry, looked up, canonical isoform)": "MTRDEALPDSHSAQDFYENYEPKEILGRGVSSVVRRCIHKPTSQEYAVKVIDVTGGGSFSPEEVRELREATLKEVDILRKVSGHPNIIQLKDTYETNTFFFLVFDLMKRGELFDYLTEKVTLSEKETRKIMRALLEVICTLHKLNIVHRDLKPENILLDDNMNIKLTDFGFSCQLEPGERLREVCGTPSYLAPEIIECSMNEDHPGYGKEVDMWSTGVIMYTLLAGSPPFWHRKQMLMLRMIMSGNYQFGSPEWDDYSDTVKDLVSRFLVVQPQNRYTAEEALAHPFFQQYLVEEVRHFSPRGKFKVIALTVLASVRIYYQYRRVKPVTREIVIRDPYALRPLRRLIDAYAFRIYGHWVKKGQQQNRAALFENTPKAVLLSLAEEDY", "test": "Inhibition of PHKG1 at 1 uM"}, "[42]": {"biological_target": "Serine/threonine-protein kinase 4 (Homo sapiens) (UniProt Q13043)", "test": "Inhibition of STK4 at 1 uM"}, "[43]": {"biological_target": "Calcium/calmodulin-dependent protein kinase type II subunit delta (Homo sapiens) (UniProt Q13557)", "test": "Inhibition of CAMK2D at 1 uM", "outline": "as §1"}}}
{"compound": "CN1CCN(c2ccc(Nc3nc(N)c(C(=O)c4ccc5c(c4)OCCO5)s3)cc2)CC1", "values": [{"measurement": "inhibition", "setting": "[1]", "value": "< 50", "unit": "%"}, {"measurement": "inhibition", "setting": "[2]", "value": 66, "unit": "%"}, {"measurement": "inhibition", "setting": "[3]", "value": "< 50", "unit": "%"}, {"measurement": "inhibition", "setting": "[4]", "value": "< 50", "unit": "%"}, {"measurement": "inhibition", "setting": "[5]", "value": "< 50", "unit": "%"}, {"measurement": "inhibition", "setting": "[6]", "value": "< 50", "unit": "%"}, {"measurement": "inhibition", "setting": "[7]", "value": "< 50", "unit": "%"}, {"measurement": "inhibition", "setting": "[8]", "value": "< 50", "unit": "%"}, {"measurement": "inhibition", "setting": "[9]", "value": "< 50", "unit": "%"}, {"measurement": "inhibition", "setting": "[10]", "value": "< 50", "unit": "%"}, {"measurement": "inhibition", "setting": "[11]", "value": "< 50", "unit": "%"}, {"measurement": "inhibition", "setting": "[12]", "value": "< 50", "unit": "%"}, {"measurement": "inhibition", "setting": "[13]", "value": "< 50", "unit": "%"}, {"measurement": "inhibition", "setting": "[14]", "value": "< 50", "unit": "%"}, {"measurement": "inhibition", "setting": "[15]", "value": "< 50", "unit": "%"}, {"measurement": "inhibition", "setting": "[16]", "value": "< 50", "unit": "%"}, {"measurement": "inhibition", "setting": "[17]", "value": "< 50", "unit": "%"}, {"measurement": "inhibition", "setting": "[18]", "value": "< 50", "unit": "%"}, {"measurement": "inhibition", "setting": "[19]", "value": "< 50", "unit": "%"}, {"measurement": "inhibition", "setting": "[20]", "value": 98, "unit": "%"}, {"measurement": "inhibition", "setting": "[21]", "value": "< 50", "unit": "%"}, {"measurement": "inhibition", "setting": "[22]", "value": "< 50", "unit": "%"}, {"measurement": "inhibition", "setting": "[23]", "value": "< 50", "unit": "%"}, {"measurement": "inhibition", "setting": "[24]", "value": 86, "unit": "%"}, {"measurement": "inhibition", "setting": "[25]", "value": "< 50", "unit": "%"}, {"measurement": "inhibition", "setting": "[26]", "value": "< 50", "unit": "%"}, {"measurement": "inhibition", "setting": "[27]", "value": "< 50", "unit": "%"}, {"measurement": "inhibition", "setting": "[28]", "value": "< 50", "unit": "%"}, {"measurement": "inhibition", "setting": "[29]", "value": "< 50", "unit": "%"}, {"measurement": "inhibition", "setting": "[30]", "value": "< 50", "unit": "%"}, {"measurement": "inhibition", "setting": "[31]", "value": "< 50", "unit": "%"}, {"measurement": "inhibition", "setting": "[32]", "value": 87, "unit": "%"}, {"measurement": "inhibition", "setting": "[33]", "value": "< 50", "unit": "%"}, {"measurement": "inhibition", "setting": "[34]", "value": 99, "unit": "%"}, {"measurement": "IC50", "setting": "[35]", "value": 3.9, "unit": "µM"}, {"measurement": "IC90", "setting": "[35]", "value": 6.1, "unit": "µM"}, {"measurement": "inhibition", "setting": "[36]", "value": "< 50", "unit": "%"}, {"measurement": "inhibition", "setting": "[37]", "value": "< 50", "unit": "%"}, {"measurement": "inhibition", "setting": "[38]", "value": "< 50", "unit": "%"}, {"measurement": "inhibition", "setting": "[39]", "value": 100, "unit": "%"}, {"measurement": "inhibition", "setting": "[40]", "value": "< 50", "unit": "%"}, {"measurement": "inhibition", "setting": "[41]", "value": "< 50", "unit": "%"}, {"measurement": "inhibition", "setting": "[42]", "value": "< 50", "unit": "%"}, {"measurement": "inhibition", "setting": "[43]", "value": "< 50", "unit": "%"}]}
